Measured values taken from ChEMBL document CHEMBL3352067, “1,8-Naphthyridines IX. Potent anti-inflammatory and/or analgesic activity of a new group of substituted 5-amino[1,2,4]triazolo[4,3-a][1,8]naphthyridine-6-carboxamides, of some their Mannich base derivatives and of one novel substituted …” (Eur J Med Chem, 2014).
Activity calls are given as the source filed them. The calls are words filed in the database; no cut-off is given here.

Experiments:
[1] = test system: Rattus norvegicus; test: Antiinflammatory activity in Wistar rat assessed as inhibition of carrageenan-induced paw oedema at 100 mg/kg, po administered 1 hr prior to carrageenan challenge; format: functional
How it was run: (§1)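 Wistar rats (250–300 g, either sex), fasted overnight, dosed by oral gavage with compound suspended in 0.5% methylcellulose; controls got vehicle. Groups of 8–10. 1 h later 0.1 mL 1% carrageenan injected subcutaneously into hind paw plantar surface; paw volume measured by plethysmometer immediately and 3 h later. Inhibition calculated from swelling difference versus controls (control = 100).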

[2] = test system: Mus musculus; test: Antinociceptive activity in Swiss mouse assessed as inhibition of acetic acid-induced writhing at 100 mg/kg, po administered 1 hr prior to acetic acid challenge measured for 30 mins; format: functional
How it was run: (§2)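 Swiss mice (25–35 g, either sex), fasted overnight, given compound orally in 0.5% methylcellulose; controls received vehicle; groups of 8–10. Writhes, scored as complete extension of either hind limb, counted over 30 min after injection of the noxious agent. Percent inhibition derived from the difference in writhing between treated and control groups.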

[3] = test system: Mus musculus; test: Antinociceptive activity in Swiss mouse assessed as inhibition of acetic acid-induced writhing at 25 mg/kg, po administered 1 hr prior to acetic acid challenge measured for 30 mins; format: functional; how it was run: as §2
[4] = test system: Mus musculus; test: Antinociceptive activity in Swiss mouse assessed as inhibition of acetic acid-induced writhing at 50 mg/kg, po administered 1 hr prior to acetic acid challenge measured for 30 mins; format: functional; how it was run: as §2
[5] = Antiplatelet activity in guinea pig platelet rich plasma assessed as inhibition of arachidonic acid-induced aggregation by aggregometry; format: functional, cell-free; settings: Cavia porcellus
How it was run: (§3)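 Guinea pig blood drawn by cardiac puncture into 3.8% citrate (1:9). PRP obtained by spinning at 180 g for 15 min, PPP at 2000 g for 10 min. PRP preincubated 5 min at 37 °C with compound or DMSO (≤0.5% final), then aggregation triggered by U46619, ADP or arachidonic acid. Born turbidimetry at 37 °C with stirring; percent inhibition versus control; tested within 3 h.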

[6] = Antiplatelet activity in guinea pig platelet rich plasma assessed as inhibition of ADP-induced aggregation by aggregometry; format: functional, cell-free; settings: Cavia porcellus; how it was run: as §3
[7] = Antiplatelet activity in guinea pig platelet rich plasma assessed as inhibition of U46619-induced aggregation by aggregometry; format: functional, cell-free; settings: Cavia porcellus; how it was run: as §3
[8] = test system: Rattus norvegicus; test: Acute gastrolesivity in Wistar rat assessed as stomach lesions at 10 mg/kg, po measured after 5 hrs; format: toxicity, organism-based; parameters: dose 10 mg/kg, route oral; settings: in vivo
How it was run: (§4)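 Wistar rats (250-300 g, either sex), fasted overnight, dosed by oral gavage in 0.5% methylcellulose (1 mL 100 g^-1); groups of 8-10. Stomachs excised 5 h post-dose, fixed with 2% formalin, opened along greater curvature, examined by stereomicroscope by blinded observer. Read-out: number of rats with gastric damage over number treated.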

[9] = test system: Mus musculus; test: Antinociceptive activity in Swiss mouse assessed as inhibition of acetic acid-induced writhing at 12.5 mg/kg, po administered 1 hr prior to acetic acid challenge measured for 30 mins; format: functional; how it was run: as §2
[10] = test system: Mus musculus; test: Sedative activity in Swiss mouse assessed as inhibition of spontaneous locomotor activity at 50 mg/kg, po measured for 30 mins by open-field test; format: organism-based; parameters: dose 50 mg/kg, route oral; settings: in vivo, 0.5 h
How it was run: (§5)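 Swiss mice (25-35 g, either sex), fasted overnight, given compound orally by gavage suspended in 0.5% methylcellulose; vehicle controls; groups of 8-10. Spontaneous locomotor activity recorded by videocamera with video-tracking as distance (m) travelled in 30 min; Student's t-test vs controls.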

[11] = test system: Mus musculus; test: Sedative activity in Swiss mouse assessed as inhibition of spontaneous locomotor activity at 25 mg/kg, po measured for 30 mins by open-field test; format: organism-based; parameters: dose 25 mg/kg, route oral; settings: in vivo, 0.5 h; how it was run: as §5
[12] = test system: Mus musculus; test: Sedative activity in Swiss mouse assessed as inhibition of spontaneous locomotor activity at 100 mg/kg, po measured for 30 mins by open-field test; format: organism-based; parameters: dose 100 mg/kg, route oral; settings: in vivo, 0.5 h; how it was run: as §5
[13] = test system: Rattus norvegicus; test: Antiinflammatory activity in Wistar rat assessed as inhibition of carrageenan-induced paw oedema at 50 mg/kg, po administered 1 hr prior to carrageenan challenge; format: functional; how it was run: as §1
[14] = test system: Rattus norvegicus; test: Antiinflammatory activity in Wistar rat assessed as inhibition of carrageenan-induced paw oedema at 25 mg/kg, po administered 1 hr prior to carrageenan challenge; format: functional; how it was run: as §1
[15] = test system: Rattus norvegicus; test: Antiinflammatory activity in Wistar rat assessed as inhibition of carrageenan-induced paw oedema at 12.5 mg/kg, po administered 1 hr prior to carrageenan challenge; format: functional; how it was run: as §1
[16] = test system: Mus musculus; test: Sedative activity in Swiss mouse assessed as inhibition of spontaneous locomotor activity at 12.5 mg/kg, po measured for 30 mins by open-field test; format: organism-based; parameters: dose 12.5 mg/kg, route oral; settings: in vivo, 0.5 h; how it was run: as §5
[17] = test system: Mus musculus; test: Antinociceptive activity in Swiss mouse assessed as inhibition of acetic acid-induced writhing at 6.25 mg/kg, po administered 1 hr prior to acetic acid challenge measured for 30 mins; format: functional; how it was run: as §2
[18] = test system: Rattus norvegicus; test: Antiinflammatory activity in Wistar rat assessed as inhibition of carrageenan-induced paw oedema at 6.25 mg/kg, po administered 1 hr prior to carrageenan challenge; format: functional; how it was run: as §1
[19] = test system: J774; test: Antiinflammatory activity in mouse J774 cells assessed as inhibition of LPS-induced NO production at 100 uM after 6 hrs by Griess assay; format: functional, cell-based
How it was run: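 J774 murine macrophages grown in DMEM with 10% FBS and 2 mM glutamine at 37 °C, 5% CO2. Cells plated at 2.5 × 10⁵/mL, left to adhere overnight, and the medium refreshed. Compound added together with LPS. Supernatants taken after 6 h; nitrite measured with Griess reagent (10 min) as absorbance at 540 nm, with fresh medium as blank.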

[20] = test system: Rattus norvegicus; test: Acute gastrolesivity in Wistar rat assessed as stomach lesions at 100 mg/kg, po measured after 5 hrs; format: toxicity, organism-based; parameters: dose 100 mg/kg, route oral; settings: in vivo; how it was run: as §4
[21] = test system: Rattus norvegicus; test: Antiinflammatory activity in Wistar rat assessed as inhibition of carrageenan-induced paw oedema at 3.12 mg/kg, po administered 1 hr prior to carrageenan challenge; format: functional; how it was run: as §1
[22] = test system: Rattus norvegicus; test: Antiinflammatory activity in Wistar rat assessed as inhibition of carrageenan-induced paw oedema at 1.6 mg/kg, po administered 1 hr prior to carrageenan challenge; format: functional; how it was run: as §1
[23] = test system: Rattus norvegicus; test: Antiinflammatory activity in Wistar rat assessed as inhibition of carrageenan-induced paw oedema at 0.8 mg/kg, po administered 1 hr prior to carrageenan challenge; format: functional; how it was run: as §1

Row | SMILES | inhibition in vivo at 100 mg/kg [1] [%] | inhibition in vivo at 100 mg/kg [2] [%] | inhibition in vivo at 25 mg/kg [3] [%] | inhibition in vivo at 50 mg/kg [4] [%] | Activity [12] | inhibition in vivo at 50 mg/kg [13] [%] | inhibition in vivo at 25 mg/kg [14] [%] | other results
1 | CCN(CC)C(=O)c1c(NCC(C)C)c2cccnc2n2c(=O)cc(C)nc12 | 15 | 71 | 0 | 54 |  |  |  | 
2 | CC(=O)Oc1ccccc1C(=O)O [ASPIRIN] |  |  |  |  |  |  |  | IC50 [5]: 45 µM; IC50 [6]: > 500 µM; IC50 [7]: > 500 µM
3 | CCN(CC)C(=O)c1c(NC(C)C)c2cccnc2n2c(CN3CCN(C)CC3)nnc12 | 13 | 0 |  |  |  |  |  | 
4 | COc1ccc2c(c1)c(CC(=O)O)c(C)n2C(=O)c1ccc(Cl)cc1 [INDOMETHACIN] |  |  |  |  |  |  |  | Activity [8]: Toxic
5 | CCN(CC)C(=O)c1c(N2CCN(CCO)CC2)c2cccnc2n2c(C(C)C)nnc12 | 0 | 85 | 48 | 96 | Toxic |  |  | inhibition in vivo at 12.5 mg/kg [9]: 13%; Activity [10]: Toxic; Activity [11]: Toxic
6 | CNC(=O)c1c(NC(C)C)c2cccnc2n2c(C(C)C)nnc12 | 50 | 67 |  | 11 | Toxic | 3 |  | 
7 | CCN1CCN(c2c(C(=O)N(CC)CC)c3nnc(C(C)C)n3c3ncccc23)CC1 | 31 | 100 | 72 | 74 | Toxic | 35 | 36 | inhibition in vivo at 12.5 mg/kg [15]: 31%; inhibition in vivo at 12.5 mg/kg [9]: 50%; Activity [10]: Toxic; Activity [16]: Toxic; inhibition in vivo at 6.25 mg/kg [17]: 0%; inhibition in vivo at 6.25 mg/kg [18]: 8%; Activity [11]: Toxic
8 | CCNC(=O)c1c(NC(C)C)c2cccnc2n2c(C(C)C)nnc12 | 80 | 66 | 15 | 64 | Toxic | 72 | 57 | inhibition [19]: inactive; Activity [20]: Non-toxic; inhibition in vivo at 3.12 mg/kg [21]: 31%; inhibition in vivo at 12.5 mg/kg [15]: 54%; IC50 [5]: 24 µM; inhibition in vivo at 6.25 mg/kg [18]: 40%; inhibition in vivo at 1.6 mg/kg [22]: 31%; IC50 [6]: 281 µM; inhibition in vivo at 0.8 mg/kg [23]: 0%; IC50 [7]: 89 µM
9 | CCNC(=O)c1c(NC(CC)CC)c2cccnc2n2c(C(C)C)nnc12 | 60 | 34 | 0 | 41 |  | 35 | 30 | inhibition in vivo at 12.5 mg/kg [15]: 12%
10 | CC(C)NC(=O)c1c(NC(C)C)c2cccnc2n2c(C(C)C)nnc12 | 34 | 0 |  |  |  | 33 | 9 | 
11 | CCN(CC)C(=O)c1c(NC(C)C)c2cccnc2n2c(CN3CCOCC3)nnc12 | 0 | 0 |  |  |  |  |  | 
12 | CCN(CC)C(=O)c1c(N2CCN(C)CC2)c2cccnc2n2c(CN3CCN(C)CC3)nnc12 | 0 | 0 |  |  |  |  |  | 
13 | CCc1nnc2c(C(=O)N(CC)CC)c(N3CCN(C)CC3)c3cccnc3n12 | 39 | 95 | 10 | 81 | Toxic | 29 | 22 | Activity [10]: Toxic
14 | CCCNC(=O)c1c(NC(C)C)c2cccnc2n2c(C(C)C)nnc12 | 72 | 0 |  | 0 |  | 63 | 70 | inhibition in vivo at 12.5 mg/kg [15]: 44%; inhibition in vivo at 6.25 mg/kg [18]: 19%
15 | CCN(CC)C(=O)c1c(N2CCN(C)CC2)c2cccnc2n2c(CN3CCOCC3)nnc12 | 8 | 37 |  |  |  |  |  | 
